Calls of active or inactive are those of the source.
Assays:
[1] = Half life in anesthetized C57BL/6J mouse plasma at 10 mg/kg, ip administered as single dose measured upto 240 mins by LC-MS/MS analysis; type: ADME, organism-based
How it was run: (§1)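 Male and female mice (C57BL/6J or C57BL/6J x 129 F1), postnatal days 21-28, single i.p. injection at 10 mL/kg in vegetable oil or ethanol–Tween 80–saline (1:1:18). Blood taken by cardiac puncture under isoflurane at time points 15–240 min. Plasma and PBS brain homogenate extracted with ice-cold acetonitrile, diazepam internal standard, quantified by LC-MS/MS. Mean concentrations per time point (n = 3-5); noncompartmental analysis.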

[2] = Cmax in anesthetized C57BL/6J mouse brain at 10 mg/kg, ip administered as single dose measured upto 240 mins in presence of tween-80 by LC-MS/MS analysis; type: ADME, organism-based; design: dose 10 mg/kg, route intraperitoneal; conditions: in vivo, 4 h; how it was run: as §1
[3] = Tmax in anesthetized C57BL/6J mouse brain at 10 mg/kg, ip administered as single dose measured upto 240 mins by LC-MS/MS analysis; type: ADME, organism-based; how it was run: as §1
[4] = Cmax in anesthetized C57BL/6J mouse brain at 10 mg/kg, ip administered as single dose measured upto 240 mins by LC-MS/MS analysis; type: ADME, organism-based; design: dose 10 mg/kg, route intraperitoneal; conditions: in vivo, 4 h; how it was run: as §1
[5] = Drug uptake in plasma of anesthetized C57BL/6J mouse at 10 mg/kg, ip by LC-MS/MS analysis; type: ADME, organism-based; conditions: in vivo
How it was run: (§2)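 Mice aged 21-28 days postnatal received one i.p. dose (10 mL/kg), and plasma and brain were sampled at 15–240 min. Decarboxylated neutral cannabinoids were measured by LC-MS/MS against known standards, alongside the parent acid.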

[6] = Half life in anesthetized C57BL/6J mouse brain at 10 mg/kg, ip administered as single dose measured upto 240 mins in presence of tween-80 by LC-MS/MS analysis; type: ADME, organism-based; how it was run: as §1
[7] = Tmax in anesthetized C57BL/6J mouse brain at 10 mg/kg, ip administered as single dose measured upto 240 mins in presence of tween-80 by LC-MS/MS analysis; type: ADME, organism-based; how it was run: as §1
[8] = AUC in anesthetized C57BL/6J mouse brain at 10 mg/kg, ip administered as single dose measured upto 240 mins in presence of tween-80 by LC-MS/MS analysis; type: ADME, organism-based; design: dose 10 mg/kg, time < 4 hr, route intraperitoneal; conditions: in vivo, 4 h; how it was run: as §1
[9] = AUC in anesthetized C57BL/6J mouse plasma at 10 mg/kg, ip administered as single dose measured upto 240 mins in presence of vegetable oil by LC-MS/MS analysis; type: ADME, organism-based; design: time < 4 hr, dose 10 mg/kg, route intraperitoneal; how it was run: as §1
[10] = AUC in anesthetized C57BL/6J mouse plasma at 10 mg/kg, ip administered as single dose measured upto 240 mins in presence of tween-80 by LC-MS/MS analysis; type: ADME, organism-based; design: dose 10 mg/kg, time < 4 hr, route intraperitoneal; how it was run: as §1
[11] = Half life in anesthetized C57BL/6J mouse brain at 10 mg/kg, ip administered as single dose measured upto 240 mins by LC-MS/MS analysis; type: ADME, organism-based; how it was run: as §1
[12] = Tmax in anesthetized C57BL/6J mouse brain at 10 mg/kg, ip administered as single dose measured upto 240 mins in presence of vegetable oil by LC-MS/MS analysis; type: ADME, organism-based; how it was run: as §1
[13] = Tmax in anesthetized C57BL/6J mouse plasma at 10 mg/kg, ip administered as single dose measured upto 240 mins by LC-MS/MS analysis; type: ADME, organism-based; how it was run: as §1
[14] = Cmax in anesthetized C57BL/6J mouse plasma at 10 mg/kg, ip administered as single dose measured upto 240 mins by LC-MS/MS analysis; type: ADME, organism-based; design: dose 10 mg/kg, route intraperitoneal; how it was run: as §1
Mus musculus [15] = assay: Anticonvulsant activity against hyperthermia-induced seizure in Scn1aRX/+ mouse model of Dravet syndrome assessed as increase in generalized tonic-clonic seizure temperature threshold at 10 to 30 mg/kg, ip administered as single dose measured by RET-3 rectal probe; type: functional, organism-based
[16] = Cmax in anesthetized C57BL/6J mouse plasma at 10 mg/kg, ip administered as single dose measured upto 240 mins in presence of tween-80 by LC-MS/MS analysis; type: ADME, organism-based; design: dose 10 mg/kg, route intraperitoneal; how it was run: as §1
[17] = AUC in anesthetized C57BL/6J mouse plasma at 10 mg/kg, ip administered as single dose measured upto 240 mins by LC-MS/MS analysis; type: ADME, organism-based; design: time < 4 hr, dose 10 mg/kg, route intraperitoneal; how it was run: as §1
[18] = Drug metabolism in brain of anesthetized C57BL/6J mouse at 10 mg/kg, ip by LC-MS/MS analysis; type: ADME, organism-based; conditions: in vivo; how it was run: as §2
[19] = Ratio of drug level in anesthetized C57BL/6J mouse brain to plasma at 5 mg/kg, ip administered as single dose measured upto 240 mins in presence of vegetable oil by LC-MS/MS analysis; type: ADME, organism-based; conditions: read-out: BPR
[20] = Cmax in anesthetized C57BL/6J mouse brain at 10 mg/kg, ip administered as single dose measured upto 240 mins in presence of vegetable oil by LC-MS/MS analysis; type: ADME, organism-based; design: dose 10 mg/kg, route intraperitoneal; conditions: in vivo, 4 h; how it was run: as §1
[21] = Half life in anesthetized C57BL/6J mouse plasma at 10 mg/kg, ip administered as single dose measured upto 240 mins in presence of tween-80 by LC-MS/MS analysis; type: ADME, organism-based; how it was run: as §1
[22] = Cmax in anesthetized C57BL/6J mouse plasma at 10 mg/kg, ip administered as single dose measured upto 240 mins in presence of vegetable oil by LC-MS/MS analysis; type: ADME, organism-based; design: dose 10 mg/kg, route intraperitoneal; how it was run: as §1
[23] = Ratio of drug level in anesthetized C57BL/6J mouse brain to plasma at 10 mg/kg, ip administered as single dose measured upto 240 mins by LC-MS/MS analysis; type: ADME, organism-based; conditions: read-out: BPR; how it was run: as §1
[24] = Ratio of drug level in anesthetized C57BL/6J mouse brain to plasma at 5 mg/kg, ip administered as single dose measured upto 240 mins in presence of tween-80 by LC-MS/MS analysis; type: ADME, organism-based; conditions: read-out: BPR
[25] = Half life in anesthetized C57BL/6J mouse brain at 10 mg/kg, ip administered as single dose measured upto 240 mins in presence of vegetable oil by LC-MS/MS analysis; type: ADME, organism-based; how it was run: as §1
[26] = Half life in anesthetized C57BL/6J mouse plasma at 10 mg/kg, ip administered as single dose measured upto 240 mins in presence of vegetable oil by LC-MS/MS analysis; type: ADME, organism-based; how it was run: as §1
[27] = Dissociation constant, pKa of compound; type: physicochemical
[28] = AUC in anesthetized C57BL/6J mouse brain at 10 mg/kg, ip administered as single dose measured upto 240 mins by LC-MS/MS analysis; type: ADME, organism-based; design: dose 10 mg/kg, time < 4 hr, route intraperitoneal; conditions: in vivo, 4 h; how it was run: as §1
[29] = Tmax in anesthetized C57BL/6J mouse plasma at 10 mg/kg, ip administered as single dose measured upto 240 mins in presence of vegetable oil by LC-MS/MS analysis; type: ADME, organism-based; how it was run: as §1
[30] = AUC in anesthetized C57BL/6J mouse brain at 10 mg/kg, ip administered as single dose measured upto 240 mins in presence of vegetable oil by LC-MS/MS analysis; type: ADME, organism-based; design: dose 10 mg/kg, time < 4 hr, route intraperitoneal; conditions: in vivo, 4 h; how it was run: as §1
[31] = Partition coefficient, log P of compound; type: physicochemical; conditions: octanol/water
[32] = Tmax in anesthetized C57BL/6J mouse plasma at 10 mg/kg, ip administered as single dose measured upto 240 mins in presence of tween-80 by LC-MS/MS analysis; type: ADME, organism-based; how it was run: as §1
Mus musculus [33] = assay: Anticonvulsant activity against hyperthermia-induced seizure in ip administered Scn1aRX/+ mouse model of Dravet syndrome assessed as effective dose causing increase in generalized tonic-clonic seizure temperature threshold measured by RET-3 rectal probe; type: functional
[34] = Drug metabolism in plasma of anesthetized C57BL/6J mouse assessed as decrease in decarboxylation of parent compound at 10 mg/kg, ip by LC-MS/MS analysis; type: ADME, organism-based; conditions: in vivo; how it was run: as §2
[35] = Drug metabolism in brain of anesthetized C57BL/6J mouse assessed as decrease in decarboxylation of parent compound at 10 mg/kg, ip by LC-MS/MS analysis; type: ADME, organism-based; conditions: in vivo; how it was run: as §2
[36] = Drug uptake in plasma of anesthetized C57BL/6J mouse assessed as purity of compound at 10 mg/kg, ip by LC-MS/MS analysis; type: ADME, organism-based; conditions: in vivo; how it was run: as §2

SMILES | half-life [1] [min] | Tmax [3] [min] | Cmax [4] [ng/mg] | Drug uptake [5] [%] | AUC at 4 h [9] [ng·h/mL] | AUC at 4 h [10] [ng·h/mL] | half-life [11] [min] | Tmax [13] [min] | Cmax [14] [ng/mL] | Cmax [16] [ng/mL] | AUC at 4 h [17] [ng·h/mL] | Drug metabolism [18] | half-life [21] [min] | Cmax [22] [ng/mL] | Kp at 4 h [23] | half-life [26] [min] | pKa [27] | AUC [28] [µg·min/g] | Tmax [29] [min] | logP [31] | also measured
C=C(C)[C@@H]1CCC(C)=C[C@H]1c1c(O)cc(CCCCC)c(C(=O)O)c1O [CANNABIDIOLIC ACID] | 92 | 45 | 2 | 0.5 | 78300 | 9970 | 41 | 30 | 29600 | 17600 | 78300 | Metabolite_Notdetected | 55 | 29600 | 0.04 | 92 | 2.91 | 183 | 30 | 6.63 | Cmax [2]: 13.2 ng/mg; half-life [6]: 67 min; Tmax [7]: 30 min; AUC [8]: 1142 ng·min/g; Tmax [12]: 45 min; Activity (Mus musculus [15]): Active; Kp at 4 h [19]: 0.04; Cmax [20]: 2 ng/mg; Kp at 4 h [24]: 1.9; half-life [25]: 41 min; AUC [30]: 183 ng·min/g; Tmax [32]: 15 min
C=C(C)[C@@H]1CCC(C)=C[C@H]1c1c(O)cc(CCCCC)cc1O [CANNABIDIOL] |  |  |  |  |  |  |  |  |  |  |  |  |  |  |  |  |  |  |  |  | ED (Mus musculus [33]): 100 mg/kg
CCCCCc1cc(O)c(C/C=C(\C)CCC=C(C)C)c(O)c1C(=O)O [CANNABIGEROLIC ACID] | 62 | 30 | 2.3 |  |  |  | 31 | 45 | 63500 |  | 99300 |  |  |  | 0.02 |  | 2.92 | 94 |  | 7.35 | Drug metabolism [34]: Metabolite_Notdetected; Drug metabolism [35]: Metabolite_Notdetected
CCCCCc1cc2c(c(O)c1C(=O)O)[C@@H]1C=C(C)CC[C@H]1C(C)(C)O2 [DELTA9-TETRAHYDROCANNABINOLIC ACID A] | 67 |  |  | 1 | 5030 | 5630 |  | 15 | 2800 | 6900 | 5030 | Metabolite_Notdetected | 33 | 2800 |  | 67 | 2.89 |  | 15 | 6.25 | Cmax ([2]; BLD = below limit of detection): Bld; Cmax ([4]; BLD = below limit of detection): Bld; Drug uptake [36]: 95%; Cmax ([20]; BLD = below limit of detection): Bld; Tmax [32]: 15 min

Reference: ChEMBL document CHEMBL4414643, “Pharmacokinetics of Phytocannabinoid Acids and Anticonvulsant Effect of Cannabidiolic Acid in a Mouse Model of Dravet Syndrome” (J Nat Prod, 2019)
